Data published in paper PMC3215871 (Cancer Chemotherapy and Pharmacology, 2011).
“And” between values parts separate entries of the source, which are not always exact repeats. Equal entries are not always repeated. Where two headings read alike, the source gives them in different places. Each block holds one molecule with its values, some of them ahead of it. Peptide text beside a SMILES is read from it. * marks the point of attachment. Cbz = O=C(OCc1ccccc1)*

Legend:
RPMI-8226 cells = assay: Bortezomib–EGCG combination matrix, ATP luminescence cell viability; format: cell-based, human
[1] = Pharmacokinetics of EGCG in mice; format: in vivo; details: for Cmax: read-out: mean Cmax
In short: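 Naïve female nude or male CB-17 SCID mice aged 5–8 weeks given EGCG in 0.9% saline: PO 50, IV 50 and 100, or SC 50 mg/kg. Cardiac blood taken under CO2 from 5 min to 48 h; EDTA plasma stabilised 1:1 with ascorbic acid/EDTA, stored at −80°C, assayed by LC/MS/MS. Concentrations at bortezomib dosing times projected from these profiles.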

[2] = tested on: CWR22 human prostate xenograft tumors; assay: In vivo antitumor activity; set-up: species or system mice
In short: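 Male CB-17 SCID mice aged 5–8 weeks implanted SC in the flank (trocar) with CWR22 fragments; randomised at 150–250 mm3 (n = 9/group). EGCG 50 mg/kg IV or SC BIW for 7 doses; ascorbic acid 40 or 500 mg/kg PO QD for 22 days; vehicle 0.9% saline. Calipers BIW; volume = 0.5 × length × width². TGI from mean volumes versus control on day 22 or 25.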

20S proteasome [3] = biological target: T1, 20S proteasome (Mus musculus, UniProt O55234); assay: 20S proteasome activity in blood, enzymatic assay; format: in vivo, mice; details: for inhibition at 0.8 mg/kg: mouse
T1 sequence (O55234 60-264): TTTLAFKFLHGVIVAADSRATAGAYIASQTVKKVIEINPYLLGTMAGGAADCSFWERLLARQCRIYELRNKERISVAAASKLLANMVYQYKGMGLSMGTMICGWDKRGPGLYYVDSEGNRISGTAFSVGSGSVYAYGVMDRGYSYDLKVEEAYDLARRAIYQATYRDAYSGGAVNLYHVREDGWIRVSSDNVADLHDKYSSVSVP
In short: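 20S proteasome activity in blood measured by an enzymatic assay on samples taken 4 h after dosing. Schedules were bortezomib 0.8 mg/kg IV, EGCG 50 mg/kg IV alone, EGCG 50 mg/kg IV then bortezomib 2 min later, or EGCG 50 mg/kg SC then bortezomib 30 or 60 min later. Inhibition expressed relative to vehicle controls.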

20S proteasome [4] = biological target: T2, 20S proteasome (Homo sapiens, UniProt P28074); assay: 20S proteasome activity in xenograft tumors, enzymatic assay; format: in vivo
T2 sequence (P28074 60-263): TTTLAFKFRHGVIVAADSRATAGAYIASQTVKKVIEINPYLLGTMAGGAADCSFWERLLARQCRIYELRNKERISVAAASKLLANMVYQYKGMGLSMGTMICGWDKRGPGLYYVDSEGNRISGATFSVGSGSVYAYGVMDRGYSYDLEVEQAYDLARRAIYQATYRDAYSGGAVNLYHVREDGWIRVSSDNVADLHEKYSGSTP
In short: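 CWR22 human prostate tumor fragments were implanted subcutaneously by trocar in the flank of male CB-17 SCID mice aged 5–8 weeks. Tumor-bearing mice received an IV dose of the test compound. At 4 h, tumors were collected and 20S proteasome activity was measured by an enzymatic assay. Inhibition is expressed as a mean percentage relative to vehicle-treated controls.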

[5] = tested on: phospho-β-catenin (Ser33/Ser37/Thr41), GADD34 and ATF3; assay: Western blot of xenograft tumors for proteasome substrate and ER stress markers; format: in vivo, human; details: 4 h
In short: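 CWR22 xenograft tumours harvested 4 h after dosing with bortezomib 0.8 mg/kg IV, EGCG 50 mg/kg IV, or EGCG (IV, then bortezomib 2 min later; SC, then bortezomib 30 or 60 min later). Western blots probed for phospho-β-catenin (Ser33/Ser37/Thr41), GADD34 and ATF3, compared with vehicle controls.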

[6] = cited from earlier work; for maximal plasma concentration: humans, 800 mg EGCG supplements
[7] = cited from earlier work
MM cell lines = details: 10 nM bortezomib, several MM cell lines; cited from earlier work
glioblastoma cell line = details: 20 μM EGCG, 20 nM bortezomib; cited from earlier work
[8] = tested on: mouse xenograft models of human MM; details: cited from earlier work
[9] = cited from earlier work; remark: listed apart in the source
[10] = Pharmacokinetics of ascorbic acid; format: in vivo, mice; details: for Cmax / Tmax: male, CB-17 SCID, mouse, po
In short: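 Male CB-17 SCID mice bearing CWR22 tumours (naïve mice also sampled) given ascorbic acid 40 or 500 mg/kg PO in 0.9% saline. Cardiac blood taken at 0.5–6 h into lithium heparin; plasma stabilised 1:1 with 10% metaphosphoric acid, stored at −80°C. LC/MS/MS in negative ion MRM mode (m/z 175.0/114.8).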

[11] = humans, oral dose of 1,250 mg; cited from earlier work
RPMI8226 cells = details: cited from earlier work
[12] = human plasma, within an hour post-dose; cited from earlier work
[13] = iv, read-out: mean 20S proteasome inhibition

Projected plasma concentration of EGCG at the time of bortezomib dosing ([1]; 50 mg/kg IV EGCG, 2 min interval): 224 µM | Projected plasma concentration of EGCG at the time of bortezomib dosing ([1]; 50 mg/kg SC EGCG, 30 min interval): 11 to 16 µM | Projected plasma concentration of EGCG at the time of bortezomib dosing ([1]; 50 mg/kg SC EGCG, 60 min interval): 4 to 8 µM | time plasma concentration remained higher than 3 μM ([1]; IV and SC dosing at 50 mg/kg): ~2 h | maximal EGCG concentration ([1]; SC 50 mg/kg): > 25 µM | EGCG plasma concentration ([1]; SC 50 mg/kg, 30 min post-dose, first study): 16.2 µM | EGCG plasma concentration ([1]; SC 50 mg/kg, 30 min post-dose, second study): 11.3 µM | EGCG plasma concentration ([1]; SC 50 mg/kg, 1 h post-dose, first study): 8.4 µM | EGCG plasma concentration ([1]; SC 50 mg/kg, 1 h post-dose, second study): 3.9 µM | EGCG plasma concentration ([1]; SC 50 mg/kg, 2 h post-dose, first study): 2.8 µM | EGCG plasma concentration ([1]; SC 50 mg/kg, 2 h post-dose, second study): 2.5 µM | mean plasma Tmax ([1]; SC 50 mg/kg, naïve male CB17 SCID mice, both studies): 0.083 h | plasma levels of EGCG ([1]; after IV dosing (50 and 100 mg/kg), within 30 min of dosing): < 20 µM | maximal plasma concentration ([1]; oral dosing 50 mg/kg): < 0.1 µM | Cmax ([1]; SC 50 mg/kg, naïve male CB17 SCID mice, first study): 33.7 µM | Cmax ([1]; SC 50 mg/kg, naïve male CB17 SCID mice, second study): 26 µM | mean plasma Tmax ([1]; single oral dose 50 mg/kg, naïve female nude mice): 0.5 h | inhibition of proteasome activity compared with vehicle controls (20S proteasome [3]; blood, EGCG 50 mg/kg IV alone, 4 h (Fig. 4a)): No inhibition | inhibition of proteasome activity compared with vehicle controls (20S proteasome [4]; tumor, EGCG 50 mg/kg IV alone, 4 h (Fig. 4a)): No inhibition
Compound: O=C(O[C@@H]1Cc2c(O)cc(O)cc2O[C@@H]1c1cc(O)c(O)c(O)c1)c1cc(O)c(O)c(O)c1 [EGCG, epigallocatechin gallate]
antagonism of 40 nM bortezomib (RPMI-8226 cells; EGCG 3.8 μM): no antagonism | cytotoxicity of EGCG on its own (RPMI-8226 cells; EGCG 100 μM): cytotoxic | impact on the cytotoxicity of bortezomib (RPMI-8226 cells; EGCG concentrations of up to 0.4 μM): no impact | EGCG concentration required for a substantial shift in the potency of bortezomib (RPMI-8226 cells; RPMI8226 cell viability): > 1000 nM | TGI ([2]; EGCG 50 mg/kg IV BIW alone): −15.3% | TGI ([2]; EGCG 50 mg/kg SC BIW single agent): 3.6% | levels of phospho-β-catenin, GADD34, and ATF3 ([5]; EGCG 50 mg/kg IV on its own): does not change levels | EGCG concentration measured clinically ([6]; humans taking EGCG supplements): 0.6 to 3 µM | maximal plasma concentration ([6]; taken after fasting): approximately 3 μM and 1,522 ng/ml | maximal plasma concentration ([6]; taken with food): approximately 0.6 μM and 294 ng/ml | plasma concentration ([7]; 50 mg/kg EGCG administered intragastrically, at 50 min): approximately 60 nM | maximal plasma concentrations ([7]; mice, oral dosing of 50 and 80 mg/kg): 0.06 to 0.28 µM | EGCG concentrations that antagonized the cytotoxic effect of bortezomib (MM cell lines): ≥ 2.5 µM | effect on proteasome inhibition by bortezomib (glioblastoma cell line): blocked proteasome inhibition | effect on the antitumor effects of bortezomib ([8]; oral EGCG 25 or 50 mg/kg, bortezomib i.p. 0.5 mg/kg): inhibits the antitumor effects

Compound: CC(C)C[C@@H](C=O)NC(=O)[C@H](CC(C)C)NC(=O)[C@H](CC(C)C)NC(=O)OCc1ccccc1 [MG-132] (Cbz-Leu-Leu-Leu-aldehyde)
effect of EGCG on the proteasome inhibitor [9]: has no effect

Compound: CC(C)C[C@H](NC(=O)[C@H](CC(C)C)NC(=O)[C@H](CC(C)C)NC(=O)OCc1ccccc1)B(O)O [MG-262]
effect of EGCG on the proteasome inhibitor [9]: antagonizes

Cmax ([10]; plasma, 40 mg/kg): 72.8 µM | Tmax ([10]; plasma, 40 mg/kg): 4 h | Cmax ([10]; plasma, 500 mg/kg): 193 µM | Tmax ([10]; plasma, 500 mg/kg): 2 h | time elevated plasma level above endogenous is maintained ([10]; oral dosing 40 and 500 mg/kg): at least 6 h | levels of endogenous ascorbic acid ([10]; plasma, naïve or CWR22 tumor-bearing male CB-17 SCID mice): 48.3 to 59.2 µM
Compound: O=C1O[C@H]([C@@H](O)CO)C(O)=C1O [ascorbic acid]
TGI ([2]; ascorbic acid 40 mg/kg PO QD alone): −24.4% | TGI ([2]; ascorbic acid 500 mg/kg PO QD alone): −15.5% | maximal concentrations [11]: approximately 150 μM | antagonism of the activity of bortezomib (RPMI8226 cells; 30 μM ascorbic acid, 5 and 10 nM bortezomib): partially antagonized | antagonism of the activity of bortezomib (RPMI8226 cells; 250 μM ascorbic acid, 5–10 nM bortezomib): nearly complete antagonism | effect on the antitumor effects of bortezomib ([8]; oral vitamin C 40 mg/kg/day, bortezomib IV 0.1 mg/kg): inhibits the antitumor effects

increase in the IC50 of bortezomib (RPMI-8226 cells; 3.8 μM EGCG versus no EGCG): 2.5 fold | IC50 (RPMI-8226 cells; read-out: Btz IC50, RPMI-8226 cells, 48 h, EGCG 425 nM (0.4 μM)): 7 nM | inhibition at 0.8 mg/kg (20S proteasome [3]; [13]): 44% | inhibition at 0.8 mg/kg (20S proteasome [3]; read-out: mean proteasome inhibition): 59% | inhibition at 0.8 mg/kg (20S proteasome [4]; [13]): 52%
Compound: CC(C)C[C@H](NC(=O)[C@H](Cc1ccccc1)NC(=O)c1cnccn1)B(O)O [bortezomib, reference compound]
TGI ([2]; bortezomib 0.8 mg/kg IV BIW alone, vitamin C study (Fig. 5b)): 62.8% | TGI ([2]; bortezomib 0.8 mg/kg IV BIW single agent, across EGCG studies, versus control): 53.9–58.9% | levels of phospho-β-catenin, GADD34, and ATF3 compared with vehicle controls ([5]; bortezomib 0.8 mg/kg IV): elevated levels | drop of plasma concentrations [12]: more than 10 fold | effect of EGCG on the proteasome inhibitor [9]: antagonizes

Compound: Cc1c(O)cccc1C(=O)N[C@@H](CSc1ccccc1)[C@H](O)CN1C[C@H]2CCCC[C@H]2C[C@H]1C(=O)NC(C)(C)C [nelfinavir]
effect of EGCG on the proteasome inhibitor [9]: has no effect
